The source made the active and inactive calls. The rule behind the calls is not given here. A value given as a limit tells only on which side of the number the result lay.

Tested on in the first data set: not listed separately
Description: Inhibition of advanced glycation end product formation in phosphate buffered saline at pH 7.4 after 14 days by fluorospectrophotometry in presence of bovine serum albumin.
Conditions: not given
Type of data set: physicochemical.
For the compound `CC(=O)Oc1cc(OCCO[N+](=O)[O-])cc2oc(-c3ccccc3)cc(=O)c12`, the IC50 was no less than 300 µM.

Take `O=c1cc(-c2ccccc2)oc2cc(OCCCCCCO[N+](=O)[O-])cc(O)c12`: the IC50 is no less than 300 µM.

On to `CC(=O)Oc1cc(OCCCCO[N+](=O)[O-])cc2oc(-c3ccccc3)cc(=O)c12`, for which the half-inhibitory concentration (IC50) is no less than 300 µM.

Consider `N=C(N)NN` [PIMAGEDINE], for which the concentration for half-maximal inhibition (IC50) is 826 µM.

As to `O=C(CCCCO[N+](=O)[O-])OCOc1cc(O)c2c(=O)cc(-c3ccccc3)oc2c1`, the IC50 amounted to 52.5 µM.

Consider `O=C(CCCCCCO[N+](=O)[O-])OCOc1cc(O)c2c(=O)cc(-c3ccccc3)oc2c1`, for which the IC50 stood at 138 µM.

Turning to `O=c1cc(-c2ccccc2)oc2cc(O)cc(O)c12` [CHRYSIN], the IC50 was found to be 63.5 µM.

Take `O=c1cc(-c2ccccc2)oc2cc(OCCO[N+](=O)[O-])cc(O)c12`: the IC50 was no less than 300 µM.

For `O=c1cc(-c2ccccc2)oc2cc(OCCCCO[N+](=O)[O-])cc(O)c12`, the IC50 was determined as 75.5 µM.

For the compound `CC(=O)Oc1cc(OCCCCCCO[N+](=O)[O-])cc2oc(-c3ccccc3)cc(=O)c12`, the IC50 is no less than 300 µM.

For the compound `O=C(CCO[N+](=O)[O-])OCOc1cc(O)c2c(=O)cc(-c3ccccc3)oc2c1`, the 50% inhibitory concentration (IC50) is 43.9 µM.

Tested on in the next data set: not listed separately
In words: Induction of NO release in phosphate buffered saline of pH 7.4 at 100 uM after 1 hr by Griess assay in presence of L-cysteine. In kind it is physicochemical. The conditions noted are these: buffer, pH 7.4, 1 h. The gist of the method: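 Incubated 1 h at 37 °C in PBS pH 7.4 with L-cysteine. Reaction mixture treated with Griess reagent (sulfanilamide, N-naphthylethylenediamine dihydrochloride, phosphoric acid) for 10 min at room temperature, then absorbance read at 540 nm. Expressed as percent of a theoretical maximum of 1 mol NO per mol compound. Sodium nitroprusside as positive control.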
With `CC(=O)Oc1cc(OCCO[N+](=O)[O-])cc2oc(-c3ccccc3)cc(=O)c12`, the Activity is listed as 1.68%.

Take `O=c1cc(-c2ccccc2)oc2cc(OCCCCCCO[N+](=O)[O-])cc(O)c12`: the Activity is 1.21%.

Consider `CC(=O)Oc1cc(OCCCCO[N+](=O)[O-])cc2oc(-c3ccccc3)cc(=O)c12`, for which the Activity was 1.48%.

`O=C(CCCCO[N+](=O)[O-])OCOc1cc(O)c2c(=O)cc(-c3ccccc3)oc2c1`: the Activity came to 1.26%.

Take `O=C(CCCCCCO[N+](=O)[O-])OCOc1cc(O)c2c(=O)cc(-c3ccccc3)oc2c1`: the Activity was found to be 1.38%.

In the case of `O=c1cc(-c2ccccc2)oc2cc(OCCO[N+](=O)[O-])cc(O)c12`, the Activity is given as 1.67%.

With `O=c1cc(-c2ccccc2)oc2cc(OCCCCO[N+](=O)[O-])cc(O)c12`, the Activity is 1.43%.

Turning to `CC(=O)Oc1cc(OCCCCCCO[N+](=O)[O-])cc2oc(-c3ccccc3)cc(=O)c12`, the Activity came to 1.43%.

As to `O=C(CCO[N+](=O)[O-])OCOc1cc(O)c2c(=O)cc(-c3ccccc3)oc2c1`, the Activity came to 1.77%.

A further data set deals with HepG2. In words: Increase in glucose consumption in human HepG2 cells at 10 umol/L after 24 hrs by enzymatic method relative to control blank. In kind it is functional, cell-based.
Conditions: not given
A digest of the protocol:
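HepG2 cells in high-glucose DMEM with 10% FBS, grown to 80–90% confluence, switched to DMEM with 1% FBS for 12 h, then treated 24 h in the same medium. Medium glucose measured enzymatically with a kit. Consumption taken as blank-well glucose minus remaining glucose, then adjusted for cell number by MTT. Vehicle 0.1% DMSO; mean S.D., n = 3.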
As for `O=c1cc(-c2ccccc2)oc2cc(OCCCCCCO[N+](=O)[O-])cc(O)c12`, the result was Active.

For the compound `O=C(CCCCO[N+](=O)[O-])OCOc1cc(O)c2c(=O)cc(-c3ccccc3)oc2c1`, the result was Active.

For `O=C(CCCCCCO[N+](=O)[O-])OCOc1cc(O)c2c(=O)cc(-c3ccccc3)oc2c1`, the outcome was Active.

For the compound `O=c1cc(-c2ccccc2)oc2cc(O)cc(O)c12` [CHRYSIN], the outcome was inactive.

On to `O=c1cc(-c2ccccc2)oc2cc(OCCO[N+](=O)[O-])cc(O)c12`, for which the result was Active.

As for `O=c1cc(-c2ccccc2)oc2cc(OCCCCO[N+](=O)[O-])cc(O)c12`, the outcome was Active.

The target of another data set is Aldo-keto reductase family 1 member B1 (Bos taurus, UniProt P16116). Description: Inhibition of aldose reductase from calf lense by AR assay.
Conditions: not given
In turn, `CC(=O)Oc1cc(OCCO[N+](=O)[O-])cc2oc(-c3ccccc3)cc(=O)c12` displayed an IC50 of 0.86 µM.

Regarding `O=c1cc(-c2ccccc2)oc2cc(OCCCCCCO[N+](=O)[O-])cc(O)c12`, the concentration for half-maximal inhibition (IC50) was 0.71 µM.

Compound `CC(=O)Oc1cc(OCCCCO[N+](=O)[O-])cc2oc(-c3ccccc3)cc(=O)c12` showed an IC50 of 0.39 µM.

`O=C(CCCCO[N+](=O)[O-])OCOc1cc(O)c2c(=O)cc(-c3ccccc3)oc2c1` displayed an IC50 of 0.13 µM.

As for `O=C(CCCCCCO[N+](=O)[O-])OCOc1cc(O)c2c(=O)cc(-c3ccccc3)oc2c1`, the half-maximal inhibitory concentration (IC50) turned out to be 0.21 µM.

Take `O=c1cc(-c2ccccc2)oc2cc(O)cc(O)c12` [CHRYSIN]: the IC50 came to 7.79 µM.

Compound `O=c1cc(-c2ccccc2)oc2cc(OCCO[N+](=O)[O-])cc(O)c12` gave an IC50 of 0.49 µM.

On to `O=c1cc(-c2ccccc2)oc2cc(OCCCCO[N+](=O)[O-])cc(O)c12`, for which the half-inhibitory concentration (IC50) amounted to 0.29 µM.

Regarding `CC(=O)Oc1cc(OCCCCCCO[N+](=O)[O-])cc2oc(-c3ccccc3)cc(=O)c12`, the IC50 stood at 0.42 µM.

Compound `O=C(CCO[N+](=O)[O-])OCOc1cc(O)c2c(=O)cc(-c3ccccc3)oc2c1` displayed an IC50 of 0.3 µM.

The IC50 is the concentration needed to halve the response being measured.
